A short description of data set [1]: melting temperature; fluorescence melt of hairpins on a sequencing array, two-state fit, raised by 9.35 °C to match UV melts. Conditions: sodium 0.088 M. The gist of the method: (§1)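 Bootstrapped two-state fits yielded melting temperature and folding enthalpy for library hairpins. Cy3 fluorescence, with annealed Cy3 and quencher oligos, was imaged on a sequenced MiSeq flow cell in 50 mM Na-HEPES pH 8.0, 25 mM NaCl in 2.5 °C steps up to 60 °C, and normalised to pre-quench Cy3 and to control constructs. Four replicates were combined by inverse variance, and fitted temperatures were raised by 9.35 °C to match UV melts.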

The nature of data set [2]: folding enthalpy; higher = less favourable; fluorescence melt of hairpins on a sequencing array, two-state fit. The following applies: sodium 0.088 M. In short, it runs like this: as §1

Take GACCACGGAAACGTGATC ((.((((....)))).)): the Tm in data set [1] turned out to be 43.3 °C. For the same sequence, the folding enthalpy in data set [2] was -83.3 kJ/mol.
Turning to GACCAGACGAAAGTCGTC (((..(((....)))))), in data set [1], the Tm was 31.7 °C. Further, the folding enthalpy in data set [2] is -52.2 kJ/mol.
In the same order, the values of GACCAGCCGAAAGGCGTC (((..(((....)))))) are 34.5 °C and -32.8 kJ/mol.
The like results for GACCAGGGAAACCCAGTC (((..((....))..))) were, in that order, 29.1 °C and -76.8 kJ/mol.
The like results for GACCAGGGAAACCTGATC ((.((((....)))).)) were, in that order, 34.8 °C and -93.2 kJ/mol.
Turning to GACCATACGAAAGTAGTC (((..(((....)))))), in data set [1], the Tm turned out to be 25.7 °C. In data set [2], the folding enthalpy was -41.5 kJ/mol.
For GACCATGGAAACATAGTC (((.(((....))).))), the Tm in data set [1] came to 30.8 °C. Further, the folding enthalpy in data set [2] is -82.9 kJ/mol.
In the same order, the values of GACCATGGAAACGTGGTC (((((.(....).))))) are 52.6 °C and -179 kJ/mol.
For GACCCAGGAAACCAGGTC ((((..(....)..)))), the Tm in data set [1] was 34 °C. Besides, the folding enthalpy in data set [2] was -102 kJ/mol.
In the same order, the values of GACCCAGGAAACTGGGCC (.(((((....))))).) are 47.9 °C and -69.2 kJ/mol.
GACCCCCGAAAGGGAGTC (((.(((....))).))): the Tm in data set [1] turned out to be 54 °C. Besides, the folding enthalpy in data set [2] is -120 kJ/mol.
The like results for GACCCCGAAAGGGAGGTC ((((((....)))..))) were, in that order, 49.4 °C and -91.4 kJ/mol.
For the sequence GACCCCGAAAGGGAGTC ((((((....))).))), the Tm in data set [1] was found to be 56.5 °C. In data set [2], the folding enthalpy is -96.4 kJ/mol.
In the same order, the values of GACCCCGAAAGGGTGTC ((((((....))).))) are 57.6 °C and -111 kJ/mol.
In the same order, the values of GACCCTCCGAAAGGAGTC (((..(((....)))))) are 23.4 °C and -30.7 kJ/mol.
In the same order, the values of GACCCTGGAAACAGGGTC (((((((....))))))) are 67.7 °C and -155 kJ/mol.
In the case of GACCCTGGAAACGGGGTC (((((.(....).))))), the Tm in data set [1] amounted to 57.6 °C. For the same sequence, in data set [2], the folding enthalpy was -169 kJ/mol.
In the case of GACCGAGCGAAAGCTGTC (((..(((....)))))), the Tm in data set [1] was 36.8 °C. Further, the folding enthalpy in data set [2] is -64.1 kJ/mol.
With GACCGAGGAAACTCGATC ((.((((....)))).)), the Tm in data set [1] was determined as 40.7 °C. In addition, the folding enthalpy in data set [2] is -88.2 kJ/mol.
In the same order, the values of GACCGAGGAAACTCGGCC (.(((((....))))).) are 46.6 °C and -63.3 kJ/mol.
The like results for GACCGCCGAAAGGCTGTC (((.(((....))).))) were, in that order, 55.5 °C and -86.1 kJ/mol.
The like results for GACCGCGAAAGCGAAGTC ((((((....)))..))) were, in that order, 47.4 °C and -70.9 kJ/mol.
With GACCGCGAAAGCGCAGTC ((((((....)))..))), in data set [1], the Tm amounted to 38 °C. In data set [2], the folding enthalpy is -68.1 kJ/mol.
The like results for GACCGCGGAAACACGGTC (((((.(....).))))) were, in that order, 55.5 °C and -218 kJ/mol.
The like results for GACCGCGGAAACGTGGTC ((((.((....)).)))) were, in that order, 62.8 °C and -187 kJ/mol.
In the same order, the values of GACCGGCGAAAGCCCGTC (((.(((....))).))) are 50.8 °C and -70.9 kJ/mol.
On to GACCGGCGAAAGCCGTC (((.(((....)))))), for which the Tm in data set [1] was 49.1 °C. The folding enthalpy in data set [2] is -34.6 kJ/mol.
The like results for GACCGGGCGAAAGCCGTC (((..(((....)))))) were, in that order, 40.4 °C and -43.2 kJ/mol.
The like results for GACCGGGGAAACCCAGTC (((.(((....))).))) were, in that order, 42.8 °C and -99 kJ/mol.
The like results for GACCGGGGAAACCCGATC ((.((((....)))).)) were, in that order, 44 °C and -83.5 kJ/mol.
Take GACCGGGGAAACCTGGTC ((((.((....)).)))): the Tm in data set [1] turned out to be 55.4 °C. Moreover, the folding enthalpy in data set [2] is -164 kJ/mol.
The like results for GACCGTGGAAACACGATC ((.((((....)))).)) were, in that order, 43.1 °C and -79.8 kJ/mol.
The like results for GACCGTGGAAACGCGGTC (((((.(....).))))) were, in that order, 58.6 °C and -167 kJ/mol.
GACCTAGCGAAAGCTGTC (((..(((....)))))): the Tm in data set [1] stood at 33 °C. For the same sequence, the folding enthalpy in data set [2] is -48.6 kJ/mol.
In the same order, the values of GACCTCCGAAAGGACGTC (((.(((....))).))) are 42 °C and -114 kJ/mol.
The like results for GACCTCGCGAAAGCGGTC (((..(((....)))))) were, in that order, 42.3 °C and -51.5 kJ/mol.
The like results for GACCTGGAAACAGGTC ((((((....)))))) were, in that order, 61.4 °C and -170 kJ/mol.

(Values after the array DNA melting data of Ke et al. (doi:10.1101/2024.01.08.574731).)
